Results as given in ChEMBL document CHEMBL1687818, “Mechanistic studies of the inactivation of TEM-1 and P99 by NXL104, a novel non-beta-lactam beta-lactamase inhibitor” (Antimicrob Agents Chemother, 2010).
pIC50, pKi: −log10 of the molar value.

Legend:
[1] = Inhibition of beta-lactamase SHV-4 assessed as nitrocefin hydrolysis after 5 mins enzyme-compound preincubation
Method in brief: (§1)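 Enzyme and inhibitor were preincubated 5 min at 37°C. The inhibitor was tested at 11 concentrations from 1 nM to 100 µM. Final enzyme concentrations were TEM-1 0.25 nM, CTX-M-15 0.35 nM, KPC-2 3 nM and SHV-4 6 nM. Nitrocefin was at 100 µM. Initial rates were read at 485 nm over the first minute. Each value is the mean of at least two independent experiments.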

[2] = Inhibition of beta-lactamase KPC-2 assessed as nitrocefin hydrolysis after 5 mins enzyme-compound preincubation; method in brief: as §1
[3] = Inhibition of beta-lactamase TEM- 1 assessed as nitrocefin hydrolysis after 5 mins enzyme-compound preincubation; method in brief: as §1
[4] = Inhibition of beta-lactamase TEM-1 after 5 seconds incubation with nitrocefin substrate by spectrophotometry
Method in brief: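 Direct competition with reporter substrate at 37°C: inhibitor concentrations were premixed with 100 µM nitrocefin, and the reaction was started with 0.25 nM purified TEM-1. Nitrocefin hydrolysis was followed spectrophotometrically at 485 nm. Initial velocity over the first 5 s was compared with the no-inhibitor control, and KI was derived by equation 2. Means of at least two independent experiments.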

[5] = Inhibition of beta-lactamase CTX-M-15 assessed as nitrocefin hydrolysis after 5 mins enzyme-compound preincubation
Beta-lactamase [6] = target: T1, Beta-lactamase (Enterobacter cloacae, UniProt P05364); experiment: Inhibition of Enterobacter cloacae beta-lactamase P99 assessed as nitrocefin hydrolysis after 5 mins enzyme-compound preincubation
Beta-lactamase [7] = target: T1, Beta-lactamase; experiment: Inhibition of Enterobacter cloacae beta-lactamase P99 after 5 seconds incubation with nitrocefin substrate by spectrophotometry

T1 sequence (P05364 whole entry): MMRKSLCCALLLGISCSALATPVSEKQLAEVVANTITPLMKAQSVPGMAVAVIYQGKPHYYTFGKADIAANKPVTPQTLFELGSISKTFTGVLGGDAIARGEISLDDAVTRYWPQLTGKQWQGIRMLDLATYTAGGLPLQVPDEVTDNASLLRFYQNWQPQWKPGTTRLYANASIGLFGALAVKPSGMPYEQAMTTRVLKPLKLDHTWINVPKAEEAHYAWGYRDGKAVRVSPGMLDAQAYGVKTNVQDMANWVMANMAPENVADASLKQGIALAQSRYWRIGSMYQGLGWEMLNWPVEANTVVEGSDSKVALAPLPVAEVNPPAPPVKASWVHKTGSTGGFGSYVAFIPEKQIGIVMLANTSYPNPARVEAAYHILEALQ

Row | Structure (SMILES) | pIC50 [1] | pIC50 [2] | pIC50 [3] | pKi [4] | pIC50 [5] | pIC50 (Beta-lactamase [6]) | pKi (Beta-lactamase [7])
1 | O=C(O)[C@H]1/C(=C/CO)O[C@@H]2CC(=O)N21 [CLAVULANIC ACID] | 8.40 | < 4.00 | 7.24 | 6.10 | – | – | –
2 | CC1(C)[C@H](C(=O)O)N2C(=O)C[C@H]2S1(=O)=O [SULBACTAM] | 6.59 | 4.24 | 5.81 | – | 6.64 | – | –
3 | C[C@]1(Cn2ccnn2)[C@H](C(=O)O)N2C(=O)C[C@H]2S1(=O)=O [TAZOBACTAM] | 7.26 | 4.30 | 7.49 | 7.52 | 8.22 | – | –
4 | NC(=O)[C@@H]1CC[C@@H]2CN1C(=O)N2OS(=O)(=O)O (relative stereo) [AVIBACTAM] | 8.52 | 6.77 | 8.10 | 6.59 | 8.30 | 7.00 | 5.11
